Sampled rows, rich in hits. Any-hit rate of the full collection: about 4.9%.
STAT3 blocker = IL-6 driven STAT3 reporter inhibitors, primary screen, U3A cells, luciferase, luminescence, MLSCN library; IL-6 STAT3-luciferase reporter; host cell line lacks STAT1; inhibition, % at 5.5 µM; 0.89% of 190,000 active;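 active means inhibition above the mean inhibition across all screened compounds plus 3 SD, cut at about 44% in these data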;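 further: 0% = DMSO only wells and 100% = 100 µM nifuroxazide control wells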
FLuc inhib CS = firefly luciferase enzyme inhibitors, primary screen, artefact control for luciferase-based inhibitor screens, biochemical, luminescence, ATPLite; 10 min; AID 1006, 2008; 1.5% of 200,000 active; inhibition, % at 10 µM;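 active means inhibition above about 50% when tested at 10 µM, limit read from the data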
Target sequence (P08659 whole entry, looked up): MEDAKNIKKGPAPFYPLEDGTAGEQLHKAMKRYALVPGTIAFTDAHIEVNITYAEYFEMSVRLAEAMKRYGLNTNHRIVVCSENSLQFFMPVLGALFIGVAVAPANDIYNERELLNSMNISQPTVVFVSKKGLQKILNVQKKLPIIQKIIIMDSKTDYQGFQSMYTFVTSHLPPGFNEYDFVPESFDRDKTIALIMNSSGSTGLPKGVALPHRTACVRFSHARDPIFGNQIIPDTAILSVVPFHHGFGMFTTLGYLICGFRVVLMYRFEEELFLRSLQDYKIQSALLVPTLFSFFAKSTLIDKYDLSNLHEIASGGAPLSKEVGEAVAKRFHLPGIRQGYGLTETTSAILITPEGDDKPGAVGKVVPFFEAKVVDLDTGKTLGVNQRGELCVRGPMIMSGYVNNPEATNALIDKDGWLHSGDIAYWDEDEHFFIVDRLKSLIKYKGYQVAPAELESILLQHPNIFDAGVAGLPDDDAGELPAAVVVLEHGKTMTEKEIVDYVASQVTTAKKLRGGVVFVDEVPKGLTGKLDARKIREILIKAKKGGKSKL
STAT3 act = IL-6 driven STAT3 reporter potentiators, primary screen, U3A cells, luciferase, luminescence, MLSCN library; IL-6 STAT3-luciferase reporter; 100% = signal with IL-6 EC80 alone; activation (% of control), % at 5.6 µM; 0.91% of 190,000 active; AID 871, 2007;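 active means activation above the screen-wide mean of compound activation plus 3 SD, cut at about 130% in these data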;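 further: 0% = background luminescence of wells with medium and substrate only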
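Material: STAT3-luciferase reporter U3A cells. Controls: IL-6-treated wells, 100% activation. Read-out: % activation versus median of IL-6-stimulated wells. Probe or stimulus: IL-6 stimulus at 33 ng/mL final. Timing: compound 1 h, then IL-6 6 h at 37 °C. Signal: reporter luminescence signal.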
STAT1 act = STAT1 signaling activators, primary screen, cell-based, HTS, luciferase reporter. NIH 3T3 STAT1-luciferase reporter, IFN-gamma, luminescence; 100% = IFN-gamma alone, no compound. activation (% of control), % at 5.5 µM. 2.6% of 200,000 active. AID 932, 2007;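 active means activation above the screen-wide mean activation plus 3 SD, cut at about 130% in these data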;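 further: raw ratio to IFN-gamma control signal so 100% means no change and 0% no light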
STAT1 blocker = STAT1 signaling inhibitors, primary screen, cell-based, HTS, luciferase reporter | 0.35% of 200,000 active | inhibition, % at 5.5 µM | AID 920, 2007 | NIH 3T3 STAT1-luciferase reporter, IFN-gamma, luminescence;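 active means inhibition above a set limit, the mean inhibition across all tested compounds plus 3 SD, cut at about 34% in these data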;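 further: 0% = IFN-gamma with DMSO and 100% = IFN-gamma with 300 µM nifuroxazide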
FLuc act counter = FLuc activators, initial screening, artefact control for FLuc-dependent activation tests, biochemical, ATPlite luminescence; ATPlite luciferase biochemical, 10 min; 0 = ATP-free wells, 1 = DMSO control; 200,000 tested, under 10 active; activation factor at 10 µM;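 active means luciferase activation factor, scaled between plate controls, of at least 2 with compound at 10 µM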
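assay system = Luciferase/luciferin detection reagent, cell-free biochemical luciferase assay | also added = ATP substrate | times = 10 min post-reagent at room temperature | measured by = luminescence from luciferase reaction | measure = luciferase activation, seen as luminescence increase over controls | benchmarks = low control with PBS replacing ATP, high control enzyme plus ATP without compound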
Active calls of the source: *; nt = not tested or not shown.

SMILES | STAT3 blocker | FLuc inhib CS | STAT3 act | STAT1 act | STAT1 blocker | FLuc act counter
COc1ccc(-c2cc3nc4c(c(=O)n3[nH]2)CCC4)cc1 | 12 | 52* | 92 | 122 | -24 | 0.5
Cc1ccc(C)c(NC(=O)c2ccc3ccccc3n2)c1 | -28 | 56* | 124 | 124 | -26 | 0.4
O=C(CSc1nncs1)Nc1ccc(S(=O)(=O)N2CCCC2)cc1 | 7 | 1 | 101 | 97 | 4 | 1
NC(=O)c1c(NC(=O)c2ccco2)sc2c1CCC2 | -24 | 30 | 117 | 150* | -54 | 0.7
O=c1c2[nH]c3ccc(F)cc3c2nc2n1CCCS2 | 11 | 13 | 93 | 92 | 8 | 0.9
Cc1c(CN2CCC(CO)(CCOc3ccccc3)CC2)[nH]c2c(Cl)cccc12 | -10 | -4 | 112 | 103 | -5 | 1
O=C(CC12CC3CC(CC(C3)C1)C2)N/N=C/c1ccncc1 | 6 | -6 | 96 | 96 | 4 | 1.1
COc1cc(/C=C2\SC(=Nc3ccc(O)cc3)NC2=O)cc(OC)c1O | 12 | -2 | 97 | 95 | 6 | 1
CC(C)c1ccc(OCC(=O)NC2=NCCS2)cc1 | 18 | 57* | 89 | 126 | -30 | 0.4
N#Cc1c(/N=C/c2cc(Br)cs2)sc2c1CCC2 | 8 | nt | 97 | 120 | -22 | nt
CCCCCCCN1C2=NCCCN2c2ccccc21 | 6 | -1 | 100 | 72 | 30 | 1
O=C(O)CCCNc1cc(N2CCC3(CC2)OCCO3)c2noc3c2c1C(=O)c1ccccc1-3 | 0 | 28 | 103 | 143* | -46 | 0.7
Cn1nnnc1SCC(=O)Nc1ccccc1C(N)=O | 8 | 0 | 93 | 101 | -1 | 1
Cc1ccc(NC2Nc3cc(C)nn3S2)c(C)c1 (stereo not given) | 21 | 20 | 89 | 142* | -48 | 0.8
Cc1nnc(NC(=O)c2cccc(S(=O)(=O)N3CCc4ccccc43)c2)s1 | 12 | -10 | 89 | 93 | 8 | 1.1
Cc1ccccc1CN1C(=O)c2ccccc2Sc2ccc(C(=O)O)cc21 | -4 | 2 | 105 | 101 | -1 | 1
CCCc1cc(=O)n2c([nH]c3ccccc32)c1C#N | 4 | 66* | 97 | 94 | 7 | 0.3
Cc1ccc(N/C=C/C(=O)c2cccs2)cc1 | 98* | 97* | 18 | 22 | 83* | 0
CC(=O)c1cnc(Nc2cccc(Cl)c2Cl)s1 | 15 | -2 | 96 | 136* | -41 | 1
CC(C)c1nnc(SCC(=O)N2CCN(C(=O)c3ccco3)CC2)n1N | -8 | 0 | 108 | 100 | -1 | 1
COc1ccc(CC(=O)Nc2nnc(C(C)C)s2)cc1OC | -4 | -3 | 105 | 93 | 6 | 1
Cc1nc(C)c(N)c(=O)[nH]1 | 1 | -2 | 105 | 103 | -4 | 1
O=C(Nc1ccc([N+](=O)[O-])cn1)c1ccc2c(c1)OCO2 | 10 | -4 | 97 | 135* | -41 | 1
Nc1ccc2nc(N3CCOCC3)sc2c1 | -6 | 11 | 112 | 122 | -26 | 0.9
COc1ccc(C(C)=O)cc1COc1nc(C)nc2ccccc12 | 5 | -6 | 98 | 95 | 5 | 1.1
SMILES | STAT3 blocker | FLuc inhib CS | STAT3 act | STAT1 act | STAT1 blocker | FLuc act counter
COc1ccc(C2NCCc3c2[nH]c2ccccc32)cc1CSc1nc2ccccc2s1 (stereo not given) | -18 | -3 | 115 | 92 | 10 | 1
COc1cc(C=O)ccc1OCc1ccc(Cl)nc1 | -5 | 59* | 109 | 136* | -43 | 0.4
Cc1cccc(C(=O)NC2=NCCS2)c1 | 14 | 54* | 90 | 112 | -15 | 0.5
S=c1[nH]ncn1/N=C/c1ccc(N2CCOCC2)cc1 | 16 | 87* | 86 | 91 | 10 | 0.1
Cc1ccc(CSc2nc3ccncc3n2CC(=O)Nc2cc(C)cc(C)c2)cc1 | -4 | 50* | 104 | 98 | 2 | 0.5
CCC(=O)NC(Nc1nc(C)cs1)(C(=O)OC)C(F)(F)F (stereo not given) | 3 | -9 | 101 | 105 | -5 | 1.1
CCCCOC(=O)Nc1ccc(C)c(Cl)c1 | 16 | 9 | 90 | 143* | -47 | 0.9
O=C(NC(=S)Nc1ccccc1)c1ccc(Br)o1 | 2 | 12 | 102 | 138* | -44 | 0.9
Cc1ccc(C(=O)Nc2nc(C)c(C)s2)o1 | 4 | 40 | 101 | 132* | -34 | 0.6
COc1ccc2c(c1)CCC1C2=NN(/C(C)=C\C(C)=O)C1c1ccc(F)cc1 (stereo not given) | -21 | 22 | 128 | 130* | -35 | 0.8
CC(=O)c1cccc(NC(=S)NC(=O)c2ccccc2Cl)c1 | 7 | -1 | 96 | 106 | -6 | 1
Cn1cccc1/C=C1\CCc2ccccc2C1=O | 89* | 70* | 27 | 46 | 58* | 0.3
Cc1oc(-c2ccccc2)cc1C(=O)Nc1ccc2ccccc2c1 | 5 | -2 | 99 | 100 | 0 | 1
Oc1cc(NCc2cccnc2)ccc1-c1nc2ccccc2o1 | 10 | 0 | 96 | 134* | -37 | 1
NC(=O)C1CCN(c2ncnc3c(-c4ccccc4)nsc23)CC1 | -9 | 14 | 111 | 139* | -42 | 0.9
CC1=NC(=O)C(N=Nc2cccc3ccccc23)N1c1ccccc1 (stereo not given) | -68 | nt | 159* | 96 | 4 | nt
c1ccc(Cn2ccc(-c3cnc(-c4ccccc4)s3)n2)cc1 | 23 | 44 | 86 | 142* | -45 | 0.6
CN(C)C(CNc1ncnc2sc3c(c12)CCCC3)c1ccco1 (stereo not given) | 2 | -3 | 102 | 101 | -3 | 1
O=C(N/N=C/c1ccc[nH]1)c1cccc([N+](=O)[O-])c1 | 2 | -4 | 100 | 110 | -11 | 1
COC(=O)C1CCN(C(=O)CCCOc2ccccc2)CC1 | -18 | 11 | 117 | 132* | -32 | 0.9
O=C(Nc1ccccc1CC[N+](=O)[O-])N1CCN(c2ccccc2)CC1 | -6 | -1 | 108 | 98 | 1 | 1
Cc1ccc(S/C=C\C(=O)c2ccccc2)cc1 | -7 | 91* | 111 | 96 | 5 | 0.1
CCOC(=O)C/C(N)=N/NC(=O)c1ccc(Cl)cc1Cl | 16 | -5 | 94 | 103 | -5 | 1.1
CC1(C)Cc2nc3sc4c(SCC(=O)NCc5ccccc5)ncnc4c3cc2CO1 | -13 | 20 | 111 | 129* | -34 | 0.8
N/C(=N\OC(=O)/C=C/c1ccccc1)c1ccccc1 | -2 | 85* | 102 | 138* | -41 | 0.1
